Experimental data taken from ChEMBL document CHEMBL3352012, “Synthesis and evaluation of novel podophyllotoxin derivatives as potential antitumor agents” (Eur J Med Chem, 2014).
The source made the active and inactive calls. No cut-off for these calls is given here.

What was measured:
[1] = test system: K562; test: Resistance index, ratio of IC50 for human K562/A02 cells to IC50 for human K562 cells; assay type: functional
[2] = test system: HeLa; test: Cytotoxicity against human HeLa cells after 48 hrs by MTT assay; assay type: functional, cell-based
How it was run: (§1)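 Cells kept in RPMI-1640 with 10% FBS, 2 mmol/L glutamine, penicillin and streptomycin at 37 °C, 5% CO2. Seeded at 5 × 10³ cells/well and left 24 h to attach, then exposed to compounds or etoposide reference for 48 h. MTT (5 mg/mL) added for 4 h at 37 °C, supernatant removed, formazan dissolved in DMSO, absorbance read at 490 nm.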

[3] = (§2) Cytotoxicity against human K562/A02 cells after 48 hrs by MTT assay; assay type: functional, cell-based; settings: K562/A02, 48 h; how it was run: as §1
[4] = test system: K562; test: Cytotoxicity against human K562 cells after 48 hrs by MTT assay; assay type: functional, cell-based; settings: for IC50: K562, 48 h; how it was run: as §1
[5] = test system: K562/A02; test: Induction of apoptosis in human K562/A02 cells assessed as induction of membrane blebbing at 12 uM after 48 hrs by Hoechst-33342 staining based fluorescence microscopy; assay type: functional, cell-based
How it was run: (§3)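 K562/A02 cells treated 48 h at 3, 6 or 12 concentration levels alongside untreated control and 6 etoposide; nuclei stained with Hoechst 33342 and viewed by fluorescence microscopy at 400× for chromatin condensation, nuclear fragmentation and other apoptotic morphology.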

[6] = test system: K562/A02; test: Induction of apoptosis in human K562/A02 cells assessed as necrotic cells level at 6 uM after 48 hrs by Annexin V-FITC and propidium iodide double staining based flow cytometry (reference value: 1.53%); assay type: functional
[7] = test system: K562/A02; test: Induction of apoptosis in human K562/A02 cells assessed as induction of large cells formation at 6 uM after 48 hrs by Hoechst-33342 staining based fluorescence microscopy; assay type: functional, cell-based; how it was run: as §3
[8] = test system: K562/A02; test: Induction of apoptosis in human K562/A02 cells assessed as induction of multinucleation at 6 uM after 48 hrs by Hoechst-33342 staining based fluorescence microscopy; assay type: functional, cell-based; how it was run: as §3
[9] = test system: K562/A02; test: Induction of apoptosis in human K562/A02 cells assessed as viable cells level at 3 uM after 48 hrs by Annexin V-FITC and propidium iodide double staining based flow cytometry (reference value: 90.7%); assay type: functional
[10] = test system: K562/A02; test: Induction of apoptosis in human K562/A02 cells at 12 uM after 48 hrs by Annexin V-FITC and propidium iodide double staining based flow cytometry (reference value: 7.9 +/- 1.34%); assay type: functional
[11] = test system: K562/A02; test: Induction of apoptosis in human K562/A02 cells assessed as late apoptotic cells level at 3 uM after 48 hrs by Annexin V-FITC and propidium iodide double staining based flow cytometry (reference value: 1.58%); assay type: functional
[12] = Reduction in MDR1 mRNA expression in human K562/A02 cells at 6 uM incubated for 48 hrs by RT-PCR method; assay type: functional, cell-based
How it was run: (§4)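 K562 and K562/A02 cells seeded 1 × 10⁵/well in 10% FCS/RPMI-1640; compound added 24 h later, then cultured another 48 h. Total RNA extracted with Trizol, checked at 260/280 nm, reverse transcribed; MDR-1 (157 bp) and β-actin (540 bp) amplified, products run on agarose gel, stained, MDR-1 normalised to β-actin against untreated control.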

[13] = test system: K562/A02; test: Induction of apoptosis in human K562/A02 cells assessed as induction of nuclear fragmentation at 12 uM after 48 hrs by Hoechst-33342 staining based fluorescence microscopy; assay type: functional, cell-based; how it was run: as §3
[14] = Reduction in MDR1 mRNA expression in human K562/A02 cells assessed as MDR1 mRNA levels at 12 uM incubated for 48 hrs by RT-PCR method (reference value: 100%); assay type: functional, cell-based; set-up: scale not given: the % may be the effect or the level left; how it was run: as §4
[15] = test system: K562/A02; test: Induction of apoptosis in human K562/A02 cells assessed as induction of abnormal mitotic figures at 6 uM after 48 hrs by Hoechst-33342 staining based fluorescence microscopy; assay type: functional, cell-based; how it was run: as §3
[16] = test system: K562/A02; test: Induction of apoptosis in human K562/A02 cells assessed as late apoptotic cells level at 12 uM after 48 hrs by Annexin V-FITC and propidium iodide double staining based flow cytometry (reference value: 1.58%); assay type: functional
[17] = test system: K562/A02; test: Induction of apoptosis in human K562/A02 cells assessed as early apoptotic cells level at 6 uM after 48 hrs by Annexin V-FITC and propidium iodide double staining based flow cytometry (reference value: 6.23%); assay type: functional
[18] = test system: K562/A02; test: Induction of apoptosis in human K562/A02 cells assessed as induction of chromatin condensation at 12 uM after 48 hrs by Hoechst-33342 staining based fluorescence microscopy; assay type: functional, cell-based; how it was run: as §3
[19] = test system: K562/A02; test: Induction of apoptosis in human K562/A02 cells assessed as early apoptotic cells level at 12 uM after 48 hrs by Annexin V-FITC and propidium iodide double staining based flow cytometry (reference value: 6.23%); assay type: functional
[20] = test system: K562/A02; test: Induction of apoptosis in human K562/A02 cells assessed as early apoptotic cells level at 3 uM after 48 hrs by Annexin V-FITC and propidium iodide double staining based flow cytometry (reference value: 6.23%); assay type: functional
[21] = test system: K562/A02; test: Induction of apoptosis in human K562/A02 cells assessed as necrotic cells level at 12 uM after 48 hrs by Annexin V-FITC and propidium iodide double staining based flow cytometry (reference value: 1.53%); assay type: functional
[22] = test system: K562/A02; test: Induction of apoptosis in human K562/A02 cells assessed as induction of cell shrinkage and detachment at 12 uM after 48 hrs by Hoechst-33342 staining based fluorescence microscopy; assay type: functional; how it was run: as §3
[23] = Reduction in MDR1 mRNA expression in human K562/A02 cells incubated for 48 hrs by RT-PCR method; assay type: functional, cell-based; how it was run: as §4
[24] = test system: K562/A02; test: Induction of apoptosis in human K562/A02 cells assessed as induction of large cytoplasmic vacuoles at 6 uM after 48 hrs by Hoechst-33342 staining based fluorescence microscopy; assay type: functional, cell-based; how it was run: as §3
[25] = test system: K562/A02; test: Induction of apoptosis in human K562/A02 cells assessed as viable cells level at 6 uM after 48 hrs by Annexin V-FITC and propidium iodide double staining based flow cytometry (reference value: 90.7%); assay type: functional
[26] = Reduction in MDR1 mRNA expression in human K562/A02 cells at 6 uM incubated for 48 hrs by RT-PCR method relative to untreated control; assay type: functional, cell-based; how it was run: as §4
[27] = test system: K562/A02; test: Induction of apoptosis in human K562/A02 cells assessed as late apoptotic cells level at 6 uM after 48 hrs by Annexin V-FITC and propidium iodide double staining based flow cytometry (reference value: 1.58%); assay type: functional
[28] = test system: K562/A02; test: Induction of apoptosis in human K562/A02 cells assessed as necrotic cells level at 3 uM after 48 hrs by Annexin V-FITC and propidium iodide double staining based flow cytometry (reference value: 1.53%); assay type: functional
[29] = test system: K562/A02; test: Induction of apoptosis in human K562/A02 cells assessed as viable cells level at 12 uM after 48 hrs by Annexin V-FITC and propidium iodide double staining based flow cytometry (reference value: 90.7%); assay type: functional
[30] = test system: K562/A02; test: as §2; assay type: functional, cell-based; how it was run: as §1

COc1cc([C@@H]2c3cc4c(cc3[C@@H](NCc3ccc(CN5CCN(C)CC5)o3)[C@H]3COC(=O)[C@H]23)OCO4)cc(OC)c1OC
Ratio IC50 [1]: >100
IC50 [2]: 15.3 µM
IC50 [3]: > 1000 µM
IC50 [4]: > 100 µM

COc1cc([C@@H]2c3cc4c(cc3[C@@H](NCc3ccc([N+](=O)[O-])o3)[C@H]3COC(=O)[C@H]23)OCO4)cc(OC)c1OC
Ratio IC50 [1]: 0.905
Activity [5]: Active
Activity [6]: 13.5%
Activity [7]: Active
Activity [8]: Active
Activity [9]: 77.3%
Activity [10]: 65.35%
Activity [11]: 4.02%
MDR1 mRNA reduction (qualitative) [12]: Active
Activity [13]: Active
IC50 [2]: 7.55 µM
Activity [14]: 31.2%
Activity [15]: Active
Activity [16]: 8.05%
Activity [17]: 28.2%
Activity [18]: Active
Activity [19]: 56.3%
Activity [20]: 14.8%
Activity [21]: 1.09%
Activity [22]: Active
inhibition [23]: Dose-dependent effect
Activity [24]: Active
Activity [25]: 46.4%
inhibition [26]: 70%
Activity [27]: 11.9%
Activity [28]: 3.9%
Activity [29]: 34.5%
growth inhibition (GI) [30]: Dose-dependent effect
IC50 [3]: 5.42 µM
growth inhibition (GI) [4]: Dose-dependent effect
IC50 [4]: 5.99 µM

COc1cc([C@@H]2c3cc4c(cc3[C@@H](NCc3ccc(C)o3)[C@H]3COC(=O)[C@H]23)OCO4)cc(OC)c1OC
Ratio IC50 [1]: 1.48
IC50 [2]: 1.94 µM
IC50 [3]: 10.1 µM
IC50 [4]: 6.79 µM

CCN1CCN(Cc2ccc(CN[C@@H]3c4cc5c(cc4[C@@H](c4cc(OC)c(O)c(OC)c4)[C@H]4C(=O)OC[C@@H]43)OCO5)o2)CC1
Ratio IC50 [1]: 16.54
IC50 [2]: 0.67 µM
IC50 [3]: 123 µM
IC50 [4]: 7.45 µM

COc1cc([C@@H]2c3cc4c(cc3[C@@H](NCc3ccc(CN(C)C)o3)[C@H]3COC(=O)[C@H]23)OCO4)cc(OC)c1O
Ratio IC50 [1]: 8.89
IC50 [2]: 0.51 µM
IC50 [3]: 70.1 µM
IC50 [4]: 7.89 µM

CCN(CC)Cc1ccc(CN[C@@H]2c3cc4c(cc3[C@@H](c3cc(OC)c(OC)c(OC)c3)[C@H]3C(=O)OC[C@@H]32)OCO4)o1
Ratio IC50 [1]: >100
IC50 [2]: > 100 µM
IC50 [3]: > 1000 µM
IC50 [4]: > 100 µM

CCN(CC)Cc1ccc(CN[C@@H]2c3cc4c(cc3[C@@H](c3cc(OC)c(O)c(OC)c3)[C@H]3C(=O)OC[C@@H]32)OCO4)o1
Ratio IC50 [1]: >100
MDR1 mRNA reduction (qualitative) [12]: Active
IC50 [2]: 6.38 µM
inhibition [26]: 35%
IC50 [3]: > 1000 µM
IC50 [4]: 8.25 µM

COc1cc([C@@H]2c3cc4c(cc3[C@@H](NCc3ccc([N+](=O)[O-])o3)[C@H]3COC(=O)[C@H]23)OCO4)cc(OC)c1O
Ratio IC50 [1]: 6.41
IC50 [2]: 6.64 µM
IC50 [3]: 59.2 µM
IC50 [4]: 9.24 µM

COc1cc([C@@H]2c3cc4c(cc3[C@H](O)[C@H]3COC(=O)[C@H]23)OCO4)cc(OC)c1OC [PODOFILOX]
Ratio IC50 [1]: 5.667
IC50 [3]: 0.17 µM
